ChEMBL document CHEMBL4354843, “Structure-Based Design of a Potent and Selective Covalent Inhibitor for SRC Kinase That Targets a P-Loop Cysteine” (J Med Chem, 2020)

Key:
[1] = biological target: Ribosomal protein S6 kinase beta-1 (Homo sapiens) (UniProt P23443); assay: Binding affinity to wild-type human partial length S6K1 (M1 to S421 residues) expressed in mammalian expression system assessed as residual binding level at 1 uM by Kinomescan method relative to control
[2] = biological target: Transient receptor potential cation channel subfamily M member 6 (Homo sapiens) (UniProt Q9BX84); assay: Binding affinity to wild-type human partial length TRPM6 (Q1723 to I1998 residues) expressed in mammalian expression system assessed as residual binding level at 1 uM by Kinomescan method relative to control
Method in brief: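 Active site-directed competition binding panel (KinomeScan, 468 kinases). Test compound at 1 μM. Read-out is kinase binding remaining versus DMSO control, expressed as percent of control. Scores above 35% are treated as weak binding.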

[3] = test system: Serine/threonine-protein kinase B-raf (Homo sapiens), P15056 [V600E]; assay: Binding affinity to human partial length BRAF V600E mutant (S429 to E741 residues) expressed in mammalian expression system assessed as residual binding level at 1 uM by Kinomescan method relative to control
Method in brief: (§1)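 KinomeScan active site-directed competition binding panel (468 kinases), compound tested at 1 μM. Result expressed as remaining kinase signal versus DMSO control (percent of control).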

[4] = biological target: Serine/threonine-protein kinase WNK3 (Homo sapiens) (UniProt Q9BYP7); assay: Binding affinity to wild-type human partial length WNK3 (M1 to D434 residues) expressed in mammalian expression system assessed as residual binding level at 1 uM by Kinomescan method relative to control
[5] = biological target: Hormonally up-regulated neu tumor-associated kinase (Homo sapiens) (UniProt P57058); assay: Binding affinity to wild-type human partial length HUNK (A31 to K354 residues) expressed in bacterial expression system assessed as residual binding level at 1 uM by Kinomescan method relative to control
[6] = biological target: Serine/threonine-protein kinase Nek11 (Homo sapiens) (UniProt Q8NG66); assay: Binding affinity to wild-type human partial length NEK11 (M1 to E313 residues) expressed in mammalian expression system assessed as residual binding level at 1 uM by Kinomescan method relative to control
Method in brief: (§2)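 Active-site-directed competition binding panel of 468 kinases (KinomeScan), compound at 1 μM. The read-out is kinase remaining bound, given as a percentage of the DMSO control. […]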

[7] = biological target: Serine/threonine-protein kinase MAK (Homo sapiens) (UniProt P20794); assay: Binding affinity to wild-type human partial length MAK (M1 to P314 residues) expressed in bacterial expression system assessed as residual binding level at 1 uM by Kinomescan method relative to control; method in brief: as §2
Sequence of Serine/threonine-protein kinase MAK (Homo sapiens) (P20794 whole entry, the tested form may be a part): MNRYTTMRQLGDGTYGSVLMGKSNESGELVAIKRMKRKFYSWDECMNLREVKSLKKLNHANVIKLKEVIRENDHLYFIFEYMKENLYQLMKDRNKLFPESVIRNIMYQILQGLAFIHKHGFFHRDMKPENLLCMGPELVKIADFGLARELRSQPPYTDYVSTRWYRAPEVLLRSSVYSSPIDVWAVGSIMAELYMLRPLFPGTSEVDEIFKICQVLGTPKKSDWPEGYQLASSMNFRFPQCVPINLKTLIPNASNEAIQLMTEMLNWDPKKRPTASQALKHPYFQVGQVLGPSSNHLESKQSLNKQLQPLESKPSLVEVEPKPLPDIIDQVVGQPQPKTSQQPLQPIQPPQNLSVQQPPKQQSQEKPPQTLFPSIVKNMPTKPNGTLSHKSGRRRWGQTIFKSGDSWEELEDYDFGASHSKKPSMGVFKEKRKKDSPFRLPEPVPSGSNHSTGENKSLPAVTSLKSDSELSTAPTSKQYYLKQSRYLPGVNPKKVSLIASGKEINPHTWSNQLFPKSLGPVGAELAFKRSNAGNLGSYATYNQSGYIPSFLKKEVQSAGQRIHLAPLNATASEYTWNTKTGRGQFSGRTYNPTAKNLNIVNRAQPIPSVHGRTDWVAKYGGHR

[8] = biological target: Tyrosine-protein kinase ZAP-70 (Homo sapiens) (UniProt P43403); assay: Binding affinity to wild-type human partial length ZAP70 (D20 to G299 residues) expressed in mammalian expression system assessed as residual binding level at 1 uM by Kinomescan method relative to control
[9] = test system: Fibroblast growth factor receptor 3 (Homo sapiens), P22607 [G697C]; assay: Binding affinity to human partial length FGFR3 G697C mutant (R442 to S771 residues) expressed in bacterial expression system assessed as residual binding level at 1 uM by Kinomescan method relative to control; method in brief: as §1
Sequence of Fibroblast growth factor receptor 3 (Homo sapiens), P22607 [G697C] (P22607 whole entry G697C, the tested form may be a part): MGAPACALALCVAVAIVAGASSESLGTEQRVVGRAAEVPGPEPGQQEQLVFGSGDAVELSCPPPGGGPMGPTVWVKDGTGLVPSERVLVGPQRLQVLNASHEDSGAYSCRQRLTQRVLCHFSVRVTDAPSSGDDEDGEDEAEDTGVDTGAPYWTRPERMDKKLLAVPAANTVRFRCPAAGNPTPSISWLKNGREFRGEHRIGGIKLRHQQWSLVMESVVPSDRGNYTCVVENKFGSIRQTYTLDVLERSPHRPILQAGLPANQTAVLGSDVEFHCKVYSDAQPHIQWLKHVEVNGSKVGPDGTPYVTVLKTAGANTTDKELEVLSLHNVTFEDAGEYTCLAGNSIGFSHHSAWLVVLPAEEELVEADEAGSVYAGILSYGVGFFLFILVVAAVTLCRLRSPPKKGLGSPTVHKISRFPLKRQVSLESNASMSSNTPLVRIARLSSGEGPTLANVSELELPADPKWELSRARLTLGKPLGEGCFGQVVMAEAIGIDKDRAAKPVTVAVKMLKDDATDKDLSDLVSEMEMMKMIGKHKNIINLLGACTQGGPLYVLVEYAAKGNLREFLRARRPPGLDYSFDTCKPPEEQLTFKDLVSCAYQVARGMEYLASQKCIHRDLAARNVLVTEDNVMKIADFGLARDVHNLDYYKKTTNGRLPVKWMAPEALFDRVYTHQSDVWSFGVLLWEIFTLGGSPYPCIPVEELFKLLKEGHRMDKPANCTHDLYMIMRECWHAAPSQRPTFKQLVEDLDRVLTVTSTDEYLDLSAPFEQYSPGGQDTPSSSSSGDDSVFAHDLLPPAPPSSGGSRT

[10] = biological target: Serine/threonine-protein kinase RIO3 (Homo sapiens) (UniProt O14730); assay: Binding affinity to wild-type human full length RIOK3 (M1 to E519 residues) expressed in bacterial expression system assessed as residual binding level at 1 uM by Kinomescan method relative to control
Method in brief: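 Active-site-directed competition binding screen across a 468-kinase panel, run with the test compound at 1 μM. The read-out is the kinase signal remaining relative to a DMSO control, reported as a percentage. […]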

[11] = biological target: Mitogen-activated protein kinase 10 (Homo sapiens) (UniProt P53779); assay: Binding affinity to wild-type human partial length JNK3 (V28 to Q422 residues) expressed in mammalian expression system assessed as residual binding level at 1 uM by Kinomescan method relative to control
Sequence of Mitogen-activated protein kinase 10 (Homo sapiens) (P53779 whole entry, the tested form may be a part): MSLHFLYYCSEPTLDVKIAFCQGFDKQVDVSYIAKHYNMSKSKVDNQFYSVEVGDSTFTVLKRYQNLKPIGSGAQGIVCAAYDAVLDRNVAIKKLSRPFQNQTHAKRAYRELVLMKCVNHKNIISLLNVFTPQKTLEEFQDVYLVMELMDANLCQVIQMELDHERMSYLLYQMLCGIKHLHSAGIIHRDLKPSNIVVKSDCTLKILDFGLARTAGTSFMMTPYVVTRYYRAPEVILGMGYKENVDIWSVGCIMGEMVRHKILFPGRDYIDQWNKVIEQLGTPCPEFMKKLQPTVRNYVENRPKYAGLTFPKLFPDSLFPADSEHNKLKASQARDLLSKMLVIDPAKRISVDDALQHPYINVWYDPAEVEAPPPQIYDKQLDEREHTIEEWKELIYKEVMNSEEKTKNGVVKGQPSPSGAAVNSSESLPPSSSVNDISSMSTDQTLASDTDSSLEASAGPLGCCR

[12] = biological target: Ephrin type-A receptor 6 (Homo sapiens) (UniProt Q9UF33); assay: Binding affinity to wild-type human partial length EPHA6 (Y700 to E1046 residues) expressed in bacterial expression system assessed as residual binding level at 1 uM by Kinomescan method relative to control
Sequence of Ephrin type-A receptor 6 (Homo sapiens) (Q9UF33 whole entry, the tested form may be a part): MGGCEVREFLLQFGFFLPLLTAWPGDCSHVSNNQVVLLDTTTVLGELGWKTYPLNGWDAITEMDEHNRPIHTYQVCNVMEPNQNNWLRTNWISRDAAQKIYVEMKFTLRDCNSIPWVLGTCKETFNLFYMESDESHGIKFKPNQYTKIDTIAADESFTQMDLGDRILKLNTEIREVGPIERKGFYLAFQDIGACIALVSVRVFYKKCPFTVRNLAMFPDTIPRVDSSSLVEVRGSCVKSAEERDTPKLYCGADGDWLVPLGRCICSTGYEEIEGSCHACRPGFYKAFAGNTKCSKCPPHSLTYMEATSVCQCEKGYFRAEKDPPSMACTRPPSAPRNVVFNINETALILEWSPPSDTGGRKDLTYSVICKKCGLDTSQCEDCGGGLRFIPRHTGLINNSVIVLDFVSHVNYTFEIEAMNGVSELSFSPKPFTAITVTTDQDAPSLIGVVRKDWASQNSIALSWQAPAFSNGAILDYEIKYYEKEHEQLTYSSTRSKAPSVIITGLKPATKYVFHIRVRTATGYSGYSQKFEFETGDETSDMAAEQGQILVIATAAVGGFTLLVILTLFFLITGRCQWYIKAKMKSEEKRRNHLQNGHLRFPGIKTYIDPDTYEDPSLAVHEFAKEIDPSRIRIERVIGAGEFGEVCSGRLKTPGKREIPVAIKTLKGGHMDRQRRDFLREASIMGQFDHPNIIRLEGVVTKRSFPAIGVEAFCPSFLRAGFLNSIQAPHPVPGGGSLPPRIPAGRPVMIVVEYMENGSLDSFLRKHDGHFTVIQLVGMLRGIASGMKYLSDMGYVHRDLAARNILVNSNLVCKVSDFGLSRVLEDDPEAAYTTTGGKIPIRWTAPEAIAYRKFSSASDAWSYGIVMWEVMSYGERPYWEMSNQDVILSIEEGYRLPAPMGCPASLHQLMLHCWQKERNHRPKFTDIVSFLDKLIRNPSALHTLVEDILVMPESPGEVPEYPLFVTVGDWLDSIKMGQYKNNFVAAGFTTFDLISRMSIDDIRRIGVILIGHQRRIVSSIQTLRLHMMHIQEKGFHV

[13] = biological target: Calcium/calmodulin-dependent protein kinase type 1D (Homo sapiens) (UniProt Q8IU85); assay: Binding affinity to wild-type human partial length CAMK1D (M1 to K299 residues) expressed in bacterial expression system assessed as residual binding level at 1 uM by Kinomescan method relative to control
[14] = test system: Tyrosine-protein kinase ABL1 (Homo sapiens), P00519 [Q252H]; assay: Binding affinity to human phosphorylated ABL1 Q252H mutant expressed in mammalian expression system assessed as residual binding level at 1 uM by Kinomescan method relative to control
Method in brief: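 Active-site-directed KinomeScan competition binding panel covering 468 kinases, compound tested at 1 μM. Each readout is the kinase signal remaining with compound, expressed as a percentage of the DMSO control. […]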

[15] = biological target: Serine/threonine-protein kinase TNNI3K (Homo sapiens) (UniProt Q59H18); assay: Binding affinity to wild-type human full length TNNI3K (M1 to S835 residues) expressed in bacterial expression system assessed as residual binding level at 1 uM by Kinomescan method relative to control
Method in brief: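 KinomeScan, an active site-directed competition binding panel of 468 kinases. The test compound was at 1 μM. The readout is remaining kinase binding as a percentage of the DMSO control. Scores above 35% were treated as weak binding and not listed.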

[16] = test system: ALK tyrosine kinase receptor (Homo sapiens), Q9UM73 [C1156Y]; assay: Binding affinity to wild-type human partial length ALK C1156Y mutant (I1088 to E1409 residues) expressed in mammalian expression system assessed as residual binding level at 1 uM by Kinomescan method relative to control
Sequence of ALK tyrosine kinase receptor (Homo sapiens), Q9UM73 [C1156Y] (Q9UM73 whole entry C1156Y, looked up, the tested form may be a part): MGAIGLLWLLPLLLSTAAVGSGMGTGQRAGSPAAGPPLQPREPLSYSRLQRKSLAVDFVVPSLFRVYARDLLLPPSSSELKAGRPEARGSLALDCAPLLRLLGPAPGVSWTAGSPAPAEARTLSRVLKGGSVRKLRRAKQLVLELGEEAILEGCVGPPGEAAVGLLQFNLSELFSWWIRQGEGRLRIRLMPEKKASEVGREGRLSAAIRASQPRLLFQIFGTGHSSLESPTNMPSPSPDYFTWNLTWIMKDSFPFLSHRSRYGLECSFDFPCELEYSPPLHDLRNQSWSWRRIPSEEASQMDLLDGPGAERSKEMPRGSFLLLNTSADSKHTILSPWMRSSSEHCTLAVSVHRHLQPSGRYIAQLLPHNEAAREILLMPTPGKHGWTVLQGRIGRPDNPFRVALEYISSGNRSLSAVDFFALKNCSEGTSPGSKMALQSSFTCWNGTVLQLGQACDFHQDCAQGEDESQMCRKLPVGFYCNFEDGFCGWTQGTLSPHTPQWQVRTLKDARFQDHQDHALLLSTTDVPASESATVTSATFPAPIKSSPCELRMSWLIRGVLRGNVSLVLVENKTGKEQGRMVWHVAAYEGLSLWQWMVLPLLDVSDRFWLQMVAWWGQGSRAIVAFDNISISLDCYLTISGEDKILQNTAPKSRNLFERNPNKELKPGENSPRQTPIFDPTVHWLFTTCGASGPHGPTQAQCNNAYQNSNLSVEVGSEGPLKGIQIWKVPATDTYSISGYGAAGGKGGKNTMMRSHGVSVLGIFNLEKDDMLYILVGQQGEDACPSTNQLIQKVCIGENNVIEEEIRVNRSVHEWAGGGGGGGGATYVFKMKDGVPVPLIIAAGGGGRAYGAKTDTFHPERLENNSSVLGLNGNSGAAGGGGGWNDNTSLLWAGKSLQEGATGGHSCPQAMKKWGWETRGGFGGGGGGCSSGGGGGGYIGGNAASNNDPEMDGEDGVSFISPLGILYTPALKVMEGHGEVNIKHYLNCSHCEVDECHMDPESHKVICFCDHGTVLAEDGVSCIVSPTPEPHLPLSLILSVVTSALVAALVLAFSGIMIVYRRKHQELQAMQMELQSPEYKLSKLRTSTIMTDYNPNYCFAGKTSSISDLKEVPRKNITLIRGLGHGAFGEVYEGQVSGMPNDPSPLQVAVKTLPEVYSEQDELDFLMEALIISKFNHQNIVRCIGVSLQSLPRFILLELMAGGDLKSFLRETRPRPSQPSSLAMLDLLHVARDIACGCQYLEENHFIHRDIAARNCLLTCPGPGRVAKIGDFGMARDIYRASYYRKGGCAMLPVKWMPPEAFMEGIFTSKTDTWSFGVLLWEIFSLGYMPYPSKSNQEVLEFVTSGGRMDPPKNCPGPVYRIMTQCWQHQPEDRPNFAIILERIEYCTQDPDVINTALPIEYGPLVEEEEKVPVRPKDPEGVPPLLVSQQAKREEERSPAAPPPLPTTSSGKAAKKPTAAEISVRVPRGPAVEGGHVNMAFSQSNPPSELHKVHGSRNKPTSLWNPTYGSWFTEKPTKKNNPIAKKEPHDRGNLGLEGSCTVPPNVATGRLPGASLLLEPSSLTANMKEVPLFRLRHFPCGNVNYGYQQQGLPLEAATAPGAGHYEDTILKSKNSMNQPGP

[17] = biological target: Insulin-like growth factor 1 receptor (Homo sapiens) (UniProt P08069); assay: Binding affinity to wild-type human partial length IGF1R (L972 to D1294 residues) expressed in bacterial expression system assessed as residual binding level at 1 uM by Kinomescan method relative to control
[18] = biological target: Serine/threonine-protein kinase SIK3 (Homo sapiens) (UniProt Q9Y2K2); assay: Binding affinity to wild-type human partial length QSK (A90 to L395 residues) expressed in mammalian expression system assessed as residual binding level at 1 uM by Kinomescan method relative to control; method in brief: as §2
[19] = biological target: Rho-associated protein kinase 1 (Homo sapiens) (UniProt Q13464); assay: Binding affinity to wild-type human partial length ROCK1 (M1 to R415 residues) expressed in mammalian expression system assessed as residual binding level at 1 uM by Kinomescan method relative to control
[20] = test system: Phosphatidylinositol 4,5-bisphosphate 3-kinase catalytic subunit alpha isoform (Homo sapiens), P42336 [Q546K]; assay: Binding affinity to human partial length PIK3CA Q546K mutant (R108 to N1068 residues) expressed in mammalian expression system assessed as residual binding level at 1 uM by Kinomescan method relative to control; method in brief: as §1

Sequence of Ribosomal protein S6 kinase beta-1 (Homo sapiens) (P23443 whole entry, looked up, the tested form may be a part): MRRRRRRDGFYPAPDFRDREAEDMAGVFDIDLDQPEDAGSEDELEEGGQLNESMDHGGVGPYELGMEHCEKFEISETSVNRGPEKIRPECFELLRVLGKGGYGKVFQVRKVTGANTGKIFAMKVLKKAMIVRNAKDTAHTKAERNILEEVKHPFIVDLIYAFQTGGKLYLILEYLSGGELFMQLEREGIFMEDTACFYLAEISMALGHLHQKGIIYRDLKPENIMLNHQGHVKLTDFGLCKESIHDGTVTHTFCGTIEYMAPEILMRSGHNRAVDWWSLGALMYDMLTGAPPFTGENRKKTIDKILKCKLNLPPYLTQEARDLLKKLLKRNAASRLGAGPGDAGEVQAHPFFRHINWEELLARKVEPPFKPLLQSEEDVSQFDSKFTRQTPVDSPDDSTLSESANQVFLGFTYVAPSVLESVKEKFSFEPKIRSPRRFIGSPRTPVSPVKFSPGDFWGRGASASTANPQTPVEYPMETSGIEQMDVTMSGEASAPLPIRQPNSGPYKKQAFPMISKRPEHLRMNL

Q: For `C=CC(=O)Nc1ccccc1Nc1nc(Nc2ccc(N3CCN(C)CC3)cc2)ncc1C(=O)Nc1c(C)cccc1Cl`, which Activity [1] is on record?
A: 95%

Q: What about the Activity [2] of the same compound?
A: 81%

Q: And the Activity [3]?
A: 100%

Q: What about the Activity [4] of the same compound?
A: 100%

Q: What about the Activity [5] of the same compound?
A: 100%

Q: What about the Activity [6] of the same compound?
A: 72%

Q: What about the Activity [7] of the same compound?
A: 70%

Q: And the Activity [8]?
A: 100%

Q: And the Activity [9]?
A: 100%

Q: What about the Activity [10] of the same compound?
A: 92%

Q: And the Activity [11]?
A: 100%

Q: What about the Activity [12] of the same compound?
A: 100%

Q: What about the Activity [13] of the same compound?
A: 100%

Q: What about the Activity [14] of the same compound?
A: 0.7%

Q: And the Activity [15]?
A: 83%

Q: And the Activity [16]?
A: 99%

Q: And the Activity [17]?
A: 100%

Q: And the Activity [18]?
A: 69%

Q: What about the Activity [19] of the same compound?
A: 100%

Q: What about the Activity [20] of the same compound?
A: 100%
